According to ChEMBL document CHEMBL2150931, “Design, synthesis, and biological activity of a novel series of human sirtuin-2-selective inhibitors” (J Med Chem, 2012):
pIC50: −log10 of the molar value. Calls of active or inactive are those of the source. The calls are words filed in the database; no cut-off is given here.

How the values were obtained:
[1] = biological target: T1, NAD-dependent protein deacetylase sirtuin-1 (Homo sapiens, UniProt Q96EB6); test: Inhibition of human recombinant SIRT1 using Fluor de Lys-SIRT as substrate incubated for 60 mins prior to substrate addition measured after 60 mins by fluorimetric analysis
T1 sequence (Q96EB6 whole entry): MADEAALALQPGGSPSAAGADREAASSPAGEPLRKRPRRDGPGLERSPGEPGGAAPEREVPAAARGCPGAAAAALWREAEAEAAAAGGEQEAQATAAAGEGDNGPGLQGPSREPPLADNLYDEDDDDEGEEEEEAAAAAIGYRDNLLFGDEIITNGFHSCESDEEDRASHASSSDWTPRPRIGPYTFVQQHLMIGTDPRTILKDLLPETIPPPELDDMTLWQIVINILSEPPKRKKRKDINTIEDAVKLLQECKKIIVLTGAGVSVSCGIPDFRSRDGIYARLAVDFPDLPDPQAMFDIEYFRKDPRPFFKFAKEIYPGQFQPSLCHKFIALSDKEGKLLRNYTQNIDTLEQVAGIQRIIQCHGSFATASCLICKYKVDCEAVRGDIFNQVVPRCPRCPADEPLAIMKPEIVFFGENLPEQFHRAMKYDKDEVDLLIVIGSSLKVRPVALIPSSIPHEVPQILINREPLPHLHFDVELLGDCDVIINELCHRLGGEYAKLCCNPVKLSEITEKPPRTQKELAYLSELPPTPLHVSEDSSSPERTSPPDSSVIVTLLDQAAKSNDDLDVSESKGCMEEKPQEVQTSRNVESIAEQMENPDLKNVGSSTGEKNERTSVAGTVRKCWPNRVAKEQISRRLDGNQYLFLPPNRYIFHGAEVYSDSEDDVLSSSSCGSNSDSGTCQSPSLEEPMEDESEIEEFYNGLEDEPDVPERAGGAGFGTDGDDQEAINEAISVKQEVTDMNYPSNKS
Procedure, shortened: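 Human recombinant SIRT1 run the same way: 60 min at 37 °C with 1 mM NAD⁺ and serial compound dilutions, then 25 μM Fluor de Lys-SIRT substrate for 60 min. Stopped with nicotinamide-containing Developer II and read 45 min later at ex 360/em 460 nm. IC₅₀ from logit regression of % inhibition vs control; means of ≥3 experiments.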

[2] = biological target: T2, NAD-dependent protein deacetylase sirtuin-3, mitochondrial (Homo sapiens, UniProt Q9NTG7); test: Inhibition of human recombinant SIRT3 using Fluor de Lys-SIRT as substrate incubated for 60 mins prior to substrate addition measured after 60 mins by fluorimetric analysis
T2 sequence (Q9NTG7 whole entry): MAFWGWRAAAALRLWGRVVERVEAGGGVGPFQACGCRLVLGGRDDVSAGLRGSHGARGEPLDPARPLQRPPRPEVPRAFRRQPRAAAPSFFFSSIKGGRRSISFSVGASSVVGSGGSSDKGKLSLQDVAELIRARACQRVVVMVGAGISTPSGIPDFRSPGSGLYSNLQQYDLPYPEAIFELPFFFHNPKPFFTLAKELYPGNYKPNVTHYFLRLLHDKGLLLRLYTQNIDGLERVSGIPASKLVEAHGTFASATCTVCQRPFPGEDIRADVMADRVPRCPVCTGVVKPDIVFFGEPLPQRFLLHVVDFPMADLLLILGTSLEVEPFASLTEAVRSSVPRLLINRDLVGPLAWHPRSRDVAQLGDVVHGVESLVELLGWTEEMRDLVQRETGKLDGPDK

[3] = biological target: T3, NAD-dependent protein deacetylase sirtuin-2 (Homo sapiens) (UniProt Q8IXJ6); test: Binding affinity to recombinant SIRT2 by surface plasmon resonance assay
T3 sequence (whole entry): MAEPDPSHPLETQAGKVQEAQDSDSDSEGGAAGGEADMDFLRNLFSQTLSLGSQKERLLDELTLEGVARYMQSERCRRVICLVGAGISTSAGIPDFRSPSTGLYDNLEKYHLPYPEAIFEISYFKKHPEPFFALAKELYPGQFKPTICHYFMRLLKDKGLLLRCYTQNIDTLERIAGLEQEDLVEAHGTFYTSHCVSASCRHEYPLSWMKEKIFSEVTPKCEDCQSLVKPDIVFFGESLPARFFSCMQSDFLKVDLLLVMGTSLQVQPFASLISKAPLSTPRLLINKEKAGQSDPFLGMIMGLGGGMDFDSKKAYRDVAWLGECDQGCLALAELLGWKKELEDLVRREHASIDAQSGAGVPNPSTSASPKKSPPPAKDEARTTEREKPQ

[4] = biological target: T4, NAD-dependent protein deacetylase sirtuin-1 (Homo sapiens) (UniProt Q96EB6); test: Inhibition of SIRT1 in human HCT116 cells assessed as increase in acetylated p53 at 1 to 10 uM after 8 hrs by Western blot analysis; type: cell-based; settings: HCT-116
T4 sequence (whole entry): T1 sequence (Q96EB6 whole entry)
Procedure, shortened: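 HCT116 cells grown in McCoy's 5A with 10% FBS. 5×10⁵ cells exposed 8 h to compound at 1 or 10 μM, alongside 20 μM etoposide. SDS lysates equalized by Bradford assay and run on 15% SDS-PAGE, then blotted onto nitrocellulose. Blots probed overnight at 4 °C for acetyl-p53, p53, acetyl-α-tubulin and α-tubulin, and detected by ECL. Signal given as acetylated/total protein ratio.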

[5] = biological target: Histone deacetylase 1 (Homo sapiens, UniProt Q13547); test: Inhibition of HDAC1
[6] = biological target: Histone deacetylase 2 (Homo sapiens, UniProt Q92769); test: Inhibition of HDAC2
[7] = biological target: Histone deacetylase 5 (Homo sapiens, UniProt Q9UQL6); test: Inhibition of HDAC5
[8] = biological target: Histone deacetylase 9 (Homo sapiens, UniProt Q9UKV0); test: Inhibition of HDAC9
[9] = biological target: T5, Polyamine deacetylase HDAC10 (Homo sapiens, UniProt Q969S8); test: Inhibition of HDAC10
T5 sequence (Q969S8 whole entry): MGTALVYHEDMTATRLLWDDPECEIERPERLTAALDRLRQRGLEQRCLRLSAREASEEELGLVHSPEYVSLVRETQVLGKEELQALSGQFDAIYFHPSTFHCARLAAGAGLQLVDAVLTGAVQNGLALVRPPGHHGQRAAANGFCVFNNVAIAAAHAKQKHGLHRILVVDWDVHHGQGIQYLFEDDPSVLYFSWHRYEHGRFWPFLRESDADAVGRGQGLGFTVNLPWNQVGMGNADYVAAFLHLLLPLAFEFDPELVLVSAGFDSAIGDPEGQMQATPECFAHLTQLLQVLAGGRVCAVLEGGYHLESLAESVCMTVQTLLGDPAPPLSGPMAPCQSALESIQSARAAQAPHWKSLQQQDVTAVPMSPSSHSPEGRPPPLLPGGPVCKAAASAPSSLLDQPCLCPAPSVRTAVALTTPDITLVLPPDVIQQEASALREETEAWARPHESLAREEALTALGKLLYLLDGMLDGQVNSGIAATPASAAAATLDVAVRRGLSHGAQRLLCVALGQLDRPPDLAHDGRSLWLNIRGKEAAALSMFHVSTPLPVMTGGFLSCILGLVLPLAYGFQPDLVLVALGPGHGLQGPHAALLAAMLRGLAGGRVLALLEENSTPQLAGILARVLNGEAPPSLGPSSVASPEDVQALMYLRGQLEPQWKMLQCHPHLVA

Sequence of Histone deacetylase 5 (Q9UQL6 whole entry): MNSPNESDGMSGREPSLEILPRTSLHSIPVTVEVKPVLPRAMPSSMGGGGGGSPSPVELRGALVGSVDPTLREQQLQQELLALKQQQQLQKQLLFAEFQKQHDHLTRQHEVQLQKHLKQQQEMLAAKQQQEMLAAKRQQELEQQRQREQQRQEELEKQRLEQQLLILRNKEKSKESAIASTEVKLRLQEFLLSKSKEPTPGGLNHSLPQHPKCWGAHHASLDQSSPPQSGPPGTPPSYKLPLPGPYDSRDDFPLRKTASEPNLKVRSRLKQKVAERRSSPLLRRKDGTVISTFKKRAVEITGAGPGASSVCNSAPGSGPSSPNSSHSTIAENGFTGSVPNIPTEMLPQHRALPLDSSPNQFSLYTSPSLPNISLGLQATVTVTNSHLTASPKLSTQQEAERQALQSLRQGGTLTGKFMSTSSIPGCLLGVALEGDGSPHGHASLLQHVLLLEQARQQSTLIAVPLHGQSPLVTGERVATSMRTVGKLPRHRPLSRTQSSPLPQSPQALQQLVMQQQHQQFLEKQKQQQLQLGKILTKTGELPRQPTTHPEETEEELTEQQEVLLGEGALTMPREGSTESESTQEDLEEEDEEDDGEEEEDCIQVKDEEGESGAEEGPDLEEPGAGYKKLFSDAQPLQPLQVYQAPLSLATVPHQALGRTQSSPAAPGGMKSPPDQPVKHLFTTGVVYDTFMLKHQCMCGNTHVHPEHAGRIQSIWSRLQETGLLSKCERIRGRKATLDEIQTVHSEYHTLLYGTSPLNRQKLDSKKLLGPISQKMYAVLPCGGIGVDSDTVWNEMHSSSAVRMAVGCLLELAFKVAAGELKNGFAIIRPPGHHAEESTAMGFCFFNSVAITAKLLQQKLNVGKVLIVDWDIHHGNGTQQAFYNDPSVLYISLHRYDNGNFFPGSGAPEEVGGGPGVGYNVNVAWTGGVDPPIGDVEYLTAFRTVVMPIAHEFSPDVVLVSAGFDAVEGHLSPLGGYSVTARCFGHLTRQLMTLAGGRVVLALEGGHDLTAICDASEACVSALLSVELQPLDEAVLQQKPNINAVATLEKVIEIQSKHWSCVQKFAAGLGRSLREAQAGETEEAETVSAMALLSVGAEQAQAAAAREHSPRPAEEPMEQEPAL
Sequence of Histone deacetylase 2 (Q92769 whole entry): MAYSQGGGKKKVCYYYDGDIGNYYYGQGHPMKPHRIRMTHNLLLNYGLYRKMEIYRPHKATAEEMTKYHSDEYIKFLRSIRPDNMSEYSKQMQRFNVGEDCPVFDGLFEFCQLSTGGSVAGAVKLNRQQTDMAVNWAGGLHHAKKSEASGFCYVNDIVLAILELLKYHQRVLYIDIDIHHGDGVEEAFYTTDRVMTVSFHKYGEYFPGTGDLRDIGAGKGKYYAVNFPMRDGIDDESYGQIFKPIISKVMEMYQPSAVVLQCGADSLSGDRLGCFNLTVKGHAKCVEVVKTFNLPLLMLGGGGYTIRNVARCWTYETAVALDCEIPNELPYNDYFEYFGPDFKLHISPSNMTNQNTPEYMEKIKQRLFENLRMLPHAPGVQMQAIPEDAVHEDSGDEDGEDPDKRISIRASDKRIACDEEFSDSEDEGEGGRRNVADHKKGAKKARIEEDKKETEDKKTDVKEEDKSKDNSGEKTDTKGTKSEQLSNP
Sequence of Histone deacetylase 9 (Q9UKV0 whole entry): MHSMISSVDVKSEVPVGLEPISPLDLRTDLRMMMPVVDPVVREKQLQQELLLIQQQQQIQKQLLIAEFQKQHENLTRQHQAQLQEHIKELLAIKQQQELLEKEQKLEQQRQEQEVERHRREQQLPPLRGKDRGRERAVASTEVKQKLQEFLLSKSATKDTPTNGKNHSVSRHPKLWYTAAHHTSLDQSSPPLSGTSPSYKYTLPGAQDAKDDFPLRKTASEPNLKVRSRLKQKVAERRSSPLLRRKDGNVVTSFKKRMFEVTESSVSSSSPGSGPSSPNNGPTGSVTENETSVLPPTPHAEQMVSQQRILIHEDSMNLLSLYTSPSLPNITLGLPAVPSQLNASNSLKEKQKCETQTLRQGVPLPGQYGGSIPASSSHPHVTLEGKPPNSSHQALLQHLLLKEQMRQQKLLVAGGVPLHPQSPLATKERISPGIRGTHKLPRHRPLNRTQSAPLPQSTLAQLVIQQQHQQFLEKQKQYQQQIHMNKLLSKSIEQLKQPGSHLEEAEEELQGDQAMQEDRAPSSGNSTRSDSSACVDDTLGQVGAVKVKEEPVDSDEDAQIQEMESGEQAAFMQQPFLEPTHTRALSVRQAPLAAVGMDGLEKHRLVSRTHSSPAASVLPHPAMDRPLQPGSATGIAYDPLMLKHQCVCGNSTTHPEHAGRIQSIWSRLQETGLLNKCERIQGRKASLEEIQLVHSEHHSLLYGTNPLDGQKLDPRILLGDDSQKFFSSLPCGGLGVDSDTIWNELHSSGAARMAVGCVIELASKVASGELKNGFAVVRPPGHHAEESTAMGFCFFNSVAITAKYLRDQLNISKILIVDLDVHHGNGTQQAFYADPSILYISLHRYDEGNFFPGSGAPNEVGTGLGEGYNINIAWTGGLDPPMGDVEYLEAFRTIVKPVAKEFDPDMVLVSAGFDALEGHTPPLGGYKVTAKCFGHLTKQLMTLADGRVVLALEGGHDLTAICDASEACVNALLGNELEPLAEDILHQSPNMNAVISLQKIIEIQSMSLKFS
Sequence of Histone deacetylase 1 (Q13547 whole entry): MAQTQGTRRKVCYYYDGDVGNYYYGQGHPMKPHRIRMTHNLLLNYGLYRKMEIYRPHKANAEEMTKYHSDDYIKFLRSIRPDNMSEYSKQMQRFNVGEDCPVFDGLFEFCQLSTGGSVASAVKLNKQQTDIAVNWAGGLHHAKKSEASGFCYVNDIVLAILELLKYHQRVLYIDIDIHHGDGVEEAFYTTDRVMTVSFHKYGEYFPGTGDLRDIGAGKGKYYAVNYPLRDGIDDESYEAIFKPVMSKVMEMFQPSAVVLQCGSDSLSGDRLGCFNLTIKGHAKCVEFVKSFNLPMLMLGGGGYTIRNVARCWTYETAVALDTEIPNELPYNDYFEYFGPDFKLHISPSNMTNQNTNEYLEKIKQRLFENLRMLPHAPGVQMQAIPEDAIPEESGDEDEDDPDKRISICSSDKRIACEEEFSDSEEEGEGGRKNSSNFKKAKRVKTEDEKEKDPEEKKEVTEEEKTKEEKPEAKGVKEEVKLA

## NC(=O)c1ccccc1Nc1cccc(OCCc2ccccc2)c1
[1]
  pIC50: < 4.00
[2]
  pIC50: < 3.52
[3]
  Activity: Dose-dependent effect
[4]
  inhibition: inactive
[5]
  pIC50: < 4.52
[6]
  pIC50: < 4.52
[7]
  pIC50: < 4.52
[8]
  pIC50: < 4.52
[9]
  pIC50: < 4.52
